Tests used:
[1] = molecular target: T1, 5-hydroxytryptamine receptor 1A (Rattus norvegicus, UniProt P19327); test: Displacement of [3H]8-OH-DPAT from 5HT1A receptor in rat hippocampal membrane; format: cell membranes, Hippocampus
T1 sequence (P19327 whole entry): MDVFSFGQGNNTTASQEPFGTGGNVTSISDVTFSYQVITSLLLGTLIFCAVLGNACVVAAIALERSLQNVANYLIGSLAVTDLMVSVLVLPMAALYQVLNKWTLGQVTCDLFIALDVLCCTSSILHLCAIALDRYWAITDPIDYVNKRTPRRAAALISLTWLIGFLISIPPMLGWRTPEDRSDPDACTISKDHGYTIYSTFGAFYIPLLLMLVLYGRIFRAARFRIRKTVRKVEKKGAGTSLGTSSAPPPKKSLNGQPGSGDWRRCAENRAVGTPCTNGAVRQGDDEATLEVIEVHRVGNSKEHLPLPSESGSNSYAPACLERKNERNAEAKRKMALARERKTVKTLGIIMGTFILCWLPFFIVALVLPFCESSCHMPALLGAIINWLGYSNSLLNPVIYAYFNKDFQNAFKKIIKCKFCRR
Procedure, shortened: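 Native receptor in rat hippocampal membranes, labelled with [3H]-8-OH-DPAT (170 Ci/mmol) and displaced by the compounds, which were tested without further purification. Screening used two compound concentrations. Full binding curves used 7–9 concentrations, each run in triplicate, and Ki was derived from inhibition of binding.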

[2] = molecular target: 5-hydroxytryptamine receptor 2A (Rattus norvegicus, UniProt P14842); test: Displacement of [3H]ketanserin from 5HT2A receptor in rat cortical membrane; format: cell membranes
Sequence of 5-hydroxytryptamine receptor 2A (P14842 whole entry): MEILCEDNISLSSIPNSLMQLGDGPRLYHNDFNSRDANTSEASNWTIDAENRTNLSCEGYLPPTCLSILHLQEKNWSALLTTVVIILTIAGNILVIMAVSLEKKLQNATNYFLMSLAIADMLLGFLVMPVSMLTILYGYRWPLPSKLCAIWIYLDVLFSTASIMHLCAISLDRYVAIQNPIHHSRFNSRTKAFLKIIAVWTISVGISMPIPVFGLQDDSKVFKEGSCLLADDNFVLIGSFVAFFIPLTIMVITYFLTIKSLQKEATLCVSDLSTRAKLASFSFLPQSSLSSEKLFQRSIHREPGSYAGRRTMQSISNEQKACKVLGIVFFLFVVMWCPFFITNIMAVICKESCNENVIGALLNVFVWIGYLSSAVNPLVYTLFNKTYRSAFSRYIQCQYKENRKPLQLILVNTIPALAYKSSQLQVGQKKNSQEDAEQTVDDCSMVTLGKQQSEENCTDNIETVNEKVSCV

Structure (SMILES)	Ki [1] [nM]	Ki [2] [nM]
COc1ccccc1N1CCN(CCCN2C(=O)C[C@H](NC(C)=O)C2=O)CC1	480	–
COc1ccccc1N1CCN(CCCN2C(=O)C[C@H](NC(=O)C3CCCCC3)C2=O)CC1	230	–
COc1ccccc1N1CCN(CCN2C(=O)C[C@H](NC(=O)C34CC5CC(CC(C5)C3)C4)C2=O)CC1	579	4800
COc1ccccc1N1CCN(CCN2C(=O)CCC2=O)CC1	2090	17600
O=C1CCC(=O)N1CCN1CCN(c2cccc(Cl)c2)CC1	3670	2120
COc1ccccc1N1CCN(CCN2C(=O)C[C@H](NC(=O)C3CCCCC3)C2=O)CC1	7440	7340
COc1ccccc1N1CCN(CCCNC(=O)[C@@H]2CCCN2C(C)=O)CC1	580	3140
COc1ccccc1N1CCN(CCNC(=O)[C@@H]2CCC(=O)N2C(=O)C2CCCCC2)CC1	1000	14900
O=C(NCCCN1CCN(c2cccc(Cl)c2)CC1)[C@@H]1CCC(=O)N1C(=O)C1CCCCC1	1730	800
O=C(N[C@H]1CC(=O)N(CCN2CCN(c3cccc(Cl)c3)CC2)C1=O)c1ccccc1	10000	1740
COc1ccccc1N1CCN(CCN2C(=O)CC(NC(C)=O)C2=O)CC1 (stereo not drawn)	7590	5680
COc1ccccc1N1CCN(CCNC(=O)[C@@H]2CCCN2C(=O)C23CC4CC(CC(C4)C2)C3)CC1	350	1920
O=C(N[C@H]1CC(=O)N(CCCN2CCN(c3cccc(Cl)c3)CC2)C1=O)C1CCCCC1	360	92
O=C(N[C@H]1CC(=O)N(CCN2CCN(c3cccc(Cl)c3)CC2)C1=O)C1CCCCC1	3780	1410
COc1ccccc1N1CCN(CCNC(=O)[C@@H]2CCC(=O)N2C(=O)c2ccccc2)CC1	1510	8710
O=C(NCCN1CCN(c2cccc(Cl)c2)CC1)[C@@H]1CCCN1C(=O)c1ccccc1	1950	1300
COc1ccccc1N1CCN(CCNC(=O)[C@@H]2CCCN2C(C)=O)CC1	6600	8600
O=C1CC(C2CCCCC2)C(=O)N1CCN1CCN(c2cccc(Cl)c2)CC1 (stereo not drawn)	227	137
COc1ccccc1N1CCN(CCCNC(=O)[C@@H]2CCC(=O)N2C(=O)c2ccccc2)CC1	390	–
O=C(NCCN1CCN(c2cccc(Cl)c2)CC1)[C@@H]1CCCN1C(=O)C1CCCC1	2010	357
COc1ccccc1N1CCN(CCN2C(=O)C[C@H](NC(=O)CC3CC4CCC3C4)C2=O)CC1 (stereo partly drawn)	497	12400
COc1ccccc1N1CCN(CCNC(=O)[C@@H]2CCCN2C(=O)C2CCCCC2)CC1	3550	2330
O=C(NCCN1CCN(c2cccc(Cl)c2)CC1)[C@@H]1CCC(=O)N1C(=O)C1CCCCC1	8520	3260

These reach a lower Ki [1]. Values come first.

Ki [1] [nM]	Ki [2] [nM]	Structure (SMILES)
17	–	COc1ccccc1N1CCN(CCCCNC(=O)[C@@H]2CCC(=O)N2C(=O)C2CCCCC2)CC1
19	990	COc1ccccc1N1CCN(CCCCNC(=O)[C@@H]2CCCN2C(=O)C2CCCCC2)CC1
40	–	COc1ccccc1N1CCN(CCCN2C(=O)C[C@H](NC(=O)CC3CC4CCC3C4)C2=O)CC1 (stereo partly drawn)
63	–	COc1ccccc1N1CCN(CCCN2C(=O)C[C@H](NC(=O)C34CC5CC(CC(C5)C3)C4)C2=O)CC1
69	–	COc1ccccc1N1CCN(CCCCN2C(=O)C[C@H](NC(C)=O)C2=O)CC1
3	503	COc1ccccc1N1CCN(CCCCNC(=O)[C@@H]2CCCN2C(=O)C23CC4CC(CC(C4)C2)C3)CC1
78	128	O=C(NCCCCN1CCN(c2cccc(Cl)c2)CC1)[C@@H]1CCCN1C(=O)c1ccccc1
111	163	O=C(NCCCCN1CCN(c2cccc(Cl)c2)CC1)[C@@H]1CCC(=O)N1C(=O)C1CCCCC1
4.3	15	O=C1CC2(CCCCC2)C(=O)N1CCN1CCN(c2cccc(Cl)c2)CC1
24	868	COc1ccccc1N1CCN(CCN2C(=O)CC(C3CCCCC3)C2=O)CC1 (stereo not drawn)
41	75	O=C(N[C@H]1CC(=O)N(CCCCN2CCN(c3cccc(Cl)c3)CC2)C1=O)c1ccccc1
5.7	254	COc1ccccc1N1CCN(CCN2C(=O)CC3(CCCCC3)C2=O)CC1
